Data reported in ChEMBL document CHEMBL4130386, “Notch Inhibitors from Calotropis gigantea That Induce Neuronal Differentiation of Neural Stem Cells” (J Nat Prod, 2017).
Blank lines part the entries; values can stand above or below the compound they belong to. The source made the active and inactive calls. The rule behind the calls is not given here.

Key:
MEB5 [1] = assay: Induction of neuronal differentiation in mouse MEB5 cells assessed as neurite length at 10 uM after 4 days by Tuj1 staining based immunofluorescence analysis (reference value: 14.3 micrometer); format: functional
Procedure, shortened: (§1)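 MEB5 mouse neurospheres were chemically dissociated and seeded at 2 × 10^6 cells/well on coverslips coated with poly-L-lysine and fibronectin/laminin. After 12 h in proliferation medium, cells were washed with NeuroCult basal medium and treated for 4 days in differentiation medium. They were then fixed in 4% paraformaldehyde and immunostained for Tuj-1 (neurons) and GFAP (astrocytes), with TO-PRO-3 nuclear counterstain. Confocal imaging used four fields per well and three wells per condition, covering over 4000 cells and 670 neurites per sample.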

[2] = target: Neurogenic locus notch homolog protein 1 (Homo sapiens) (UniProt P46531); assay: Inhibition of doxycycline-induced recombinant mouse N-terminal FLAG-tagged Notch1 (1704 to 2531 residues) activation expressed in human LS174T cells assessed as reduction in Hes1 level at 0.1 to 1 uM after 12 hrs by Western blot analysis; format: cell-based
Procedure, shortened: (§2)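 LS174T Notch cells (Tet-On LS174T, N-terminally FLAG-tagged mouse Notch1(1704-2531), stable 12×RBP-J luciferase reporter) seeded 1 × 10^6 cells per 6 cm dish for 12 h at 37 °C. Dox 50 ng/mL for 12 h, then fresh medium with compound for 12 h. Whole-cell lysates, SDS-PAGE, PVDF, ECL detection. Anti-Flag used for the Notch1 fragment; β-actin internal control.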

MEB5 [3] = assay: Induction of neuronal differentiation in mouse MEB5 cells assessed as number of neurons at 10 uM after 4 days by Tuj1 staining based immunofluorescence analysis (reference value: 13.3 %); format: functional; procedure, shortened: as §1
MEB5 [4] = assay: Induction of neuronal differentiation in mouse MEB5 cells assessed as reduction in astrocytes at 10 uM after 4 days by GFAP staining based immunofluorescence analysis; format: functional, cell-based; procedure, shortened: as §1
[5] = target: Neurogenic locus notch homolog protein 1 (Homo sapiens) (UniProt P46531); assay: Inhibition of doxycycline-induced recombinant mouse N-terminal FLAG-tagged Notch1 (1704 to 2531 residues) activation expressed in human LS174T cells assessed as reduction in Hes5 level at 0.1 to 1 uM after 12 hrs by Western blot analysis; format: cell-based; procedure, shortened: as §2
[6] = target: Neurogenic locus notch homolog protein 1 (Mus musculus) (UniProt Q01705); assay: Inhibition of recombinant mouse Notch1-RAMIC expressed in MEB5 cells assessed as reduction in doxycycline-induced NICD expression at 10 uM after 12 hrs by Western blot analysis; format: cell-based
Procedure, shortened: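 Dissociated MEB5 cells were seeded at 2 × 10^6 cells/well in 6 cm dishes coated with poly-L-lysine and fibronectin/laminin. After 12 h in proliferation medium, cells were washed with serum-free NeuroCult basal medium and treated in differentiation medium with 10 μM for 12 h. Whole-cell lysates were run on SDS-PAGE and immunoblotted for NICD, with ECL detection.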

MEB5 [7] = assay: Induction of neuronal differentiation in mouse MEB5 cells assessed as increase in neurite extension length at 10 uM after 4 days by Tuj1 staining based immunofluorescence analysis relative to control; format: functional; procedure, shortened: as §1
[8] = target: Neurogenic locus notch homolog protein 1 (Mus musculus) (UniProt Q01705); assay: Inhibition of recombinant mouse Notch1-RAMIC expressed in MEB5 cells harboring TP1 assessed as luciferase activity at 10 uM after 12 hrs by Dual-Glo luciferase assay (reference value: 0.258); format: cell-based
[9] = Inhibition of recombinant mouse N-terminal FLAG-tagged Notch1 (1704 to 2531 residues) expressed in human LS174T cells assessed as reduction in doxycycline-induced NICD expression after 12 hrs by Bright-Glo luciferase reporter gene assay; format: cell-based
Procedure, shortened: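 LS174T Notch cells seeded 2 × 10^4 cells/well, 12 h at 37 °C. Dox 50 ng/mL for 12 h, then Dox-free medium with samples for 12 h at 37 °C in 0.1% DMSO. Luciferase read with Bright-Glo. Viability measured in parallel by fluorometric microculture cytotoxicity assay. SD, n = 3.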

[10] = target: Gamma-secretase (Homo sapiens) (UniProt Q96BI3+Q9NZ42+Q8WW43+P49768+Q92542+P49810); assay: Effect on gamma-secretase activity in human LS174T cells harboring mouse N-terminal FLAG-tagged Notch1 (1704 to 2531 residues) after 12 hrs by Western blot analysis; format: cell-based
MEB5 [11] = assay: Effect on gamma-secretase activity in mouse MEB5 cells assessed as nicastrin expression at 1 uM after 24 hrs by Western blot analysis; format: cell-based
Procedure, shortened: (§3)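 MEB5 mouse neural stem cells dissociated and seeded on poly-L-lysine and fibronectin/laminin-coated 6 cm dishes in proliferation medium for 12 h. Washed with NeuroCult basal medium, then compound given in differentiation medium for 24 h. Lysates analysed by Western blot (SDS-PAGE, PVDF, ECL); γ-secretase antibody sampler kit used for γ-secretase components.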

MEB5 [12] = assay: Induction of neuronal differentiation in mouse MEB5 cells assessed as number of neurons at 1 uM after 4 days by Tuj1 staining based immunofluorescence analysis (reference value: 13.3 %); format: functional
[13] = target: Neurogenic locus notch homolog protein 1 (Mus musculus) (UniProt Q01705); assay: Inhibition of Notch1 in mouse MEB5 cells assessed as reduction in NICD expression at 1 uM after 24 hrs in presence of proteasome inhibitor MG132 by Western blot analysis; format: cell-based
MEB5 [14] = assay: Inhibition of Wnt signaling in mouse MEB5 cells assessed as reduction in beta-catenin level up to 1 uM after 12 to 24 hrs by Western blot analysis; format: cell-based
MEB5 [15] = assay: Effect on gamma-secretase activity in mouse MEB5 cells assessed as PS1 expression at 1 uM after 24 hrs by Western blot analysis; format: cell-based; procedure, shortened: as §3
[16] = target: Neurogenic locus notch homolog protein 1 (Mus musculus) (UniProt Q01705); assay: Inhibition of Notch1 in mouse MEB5 cells assessed as reduction in NICD expression at 1 uM after 24 hrs by Western blot analysis; format: cell-based; procedure, shortened: as §3
MEB5 [17] = assay: Induction of neuronal differentiation in mouse MEB5 cells assessed as reduction in astrocytes at 1 uM after 4 days by GFAP staining based immunofluorescence analysis; format: functional, cell-based
[18] = target: Neurogenic locus notch homolog protein 1 (Mus musculus) (UniProt Q01705); assay: Inhibition of Notch1 in mouse MEB5 cells assessed as reduction in Hes5 expression at 1 uM after 24 hrs by Western blot analysis; format: cell-based; procedure, shortened: as §3
MEB5 [19] = assay: Effect on gamma-secretase activity in mouse MEB5 cells assessed as PS2 expression at 1 uM after 24 hrs by Western blot analysis; format: cell-based; procedure, shortened: as §3
MEB5 [20] = assay: Induction of neuronal differentiation in mouse MEB5 cells assessed as neurite length at 1 uM after 4 days by Tuj1 staining based immunofluorescence analysis (reference value: 14.3 micrometer); format: functional
MEB5 [21] = assay: Induction of neuronal differentiation in mouse MEB5 cells assessed as increase in neurite extension length at 1 uM after 4 days by Tuj1 staining based immunofluorescence analysis relative to control; format: functional
[22] = target: Neurogenic locus notch homolog protein 1 (Mus musculus) (UniProt Q01705); assay: Inhibition of Notch1 in mouse MEB5 cells assessed as reduction in Hes1 expression at 1 uM after 24 hrs by Western blot analysis; format: cell-based; procedure, shortened: as §3
MEB5 [23] = assay: Effect on gamma-secretase activity in mouse MEB5 cells assessed as PEN2 expression at 1 uM after 24 hrs by Western blot analysis; format: cell-based; procedure, shortened: as §3
LS174T = assay: Effect on Notch1 (1704 to 2531 residues) expression in human LS174T cells at 0.001 to 10 uM after 12 hrs by Western blot analysis; format: functional, cell-based; procedure, shortened: as §2

Chain of Neurogenic locus notch homolog protein 1 (Mus musculus) (Q01705 whole entry, the tested form may be a part): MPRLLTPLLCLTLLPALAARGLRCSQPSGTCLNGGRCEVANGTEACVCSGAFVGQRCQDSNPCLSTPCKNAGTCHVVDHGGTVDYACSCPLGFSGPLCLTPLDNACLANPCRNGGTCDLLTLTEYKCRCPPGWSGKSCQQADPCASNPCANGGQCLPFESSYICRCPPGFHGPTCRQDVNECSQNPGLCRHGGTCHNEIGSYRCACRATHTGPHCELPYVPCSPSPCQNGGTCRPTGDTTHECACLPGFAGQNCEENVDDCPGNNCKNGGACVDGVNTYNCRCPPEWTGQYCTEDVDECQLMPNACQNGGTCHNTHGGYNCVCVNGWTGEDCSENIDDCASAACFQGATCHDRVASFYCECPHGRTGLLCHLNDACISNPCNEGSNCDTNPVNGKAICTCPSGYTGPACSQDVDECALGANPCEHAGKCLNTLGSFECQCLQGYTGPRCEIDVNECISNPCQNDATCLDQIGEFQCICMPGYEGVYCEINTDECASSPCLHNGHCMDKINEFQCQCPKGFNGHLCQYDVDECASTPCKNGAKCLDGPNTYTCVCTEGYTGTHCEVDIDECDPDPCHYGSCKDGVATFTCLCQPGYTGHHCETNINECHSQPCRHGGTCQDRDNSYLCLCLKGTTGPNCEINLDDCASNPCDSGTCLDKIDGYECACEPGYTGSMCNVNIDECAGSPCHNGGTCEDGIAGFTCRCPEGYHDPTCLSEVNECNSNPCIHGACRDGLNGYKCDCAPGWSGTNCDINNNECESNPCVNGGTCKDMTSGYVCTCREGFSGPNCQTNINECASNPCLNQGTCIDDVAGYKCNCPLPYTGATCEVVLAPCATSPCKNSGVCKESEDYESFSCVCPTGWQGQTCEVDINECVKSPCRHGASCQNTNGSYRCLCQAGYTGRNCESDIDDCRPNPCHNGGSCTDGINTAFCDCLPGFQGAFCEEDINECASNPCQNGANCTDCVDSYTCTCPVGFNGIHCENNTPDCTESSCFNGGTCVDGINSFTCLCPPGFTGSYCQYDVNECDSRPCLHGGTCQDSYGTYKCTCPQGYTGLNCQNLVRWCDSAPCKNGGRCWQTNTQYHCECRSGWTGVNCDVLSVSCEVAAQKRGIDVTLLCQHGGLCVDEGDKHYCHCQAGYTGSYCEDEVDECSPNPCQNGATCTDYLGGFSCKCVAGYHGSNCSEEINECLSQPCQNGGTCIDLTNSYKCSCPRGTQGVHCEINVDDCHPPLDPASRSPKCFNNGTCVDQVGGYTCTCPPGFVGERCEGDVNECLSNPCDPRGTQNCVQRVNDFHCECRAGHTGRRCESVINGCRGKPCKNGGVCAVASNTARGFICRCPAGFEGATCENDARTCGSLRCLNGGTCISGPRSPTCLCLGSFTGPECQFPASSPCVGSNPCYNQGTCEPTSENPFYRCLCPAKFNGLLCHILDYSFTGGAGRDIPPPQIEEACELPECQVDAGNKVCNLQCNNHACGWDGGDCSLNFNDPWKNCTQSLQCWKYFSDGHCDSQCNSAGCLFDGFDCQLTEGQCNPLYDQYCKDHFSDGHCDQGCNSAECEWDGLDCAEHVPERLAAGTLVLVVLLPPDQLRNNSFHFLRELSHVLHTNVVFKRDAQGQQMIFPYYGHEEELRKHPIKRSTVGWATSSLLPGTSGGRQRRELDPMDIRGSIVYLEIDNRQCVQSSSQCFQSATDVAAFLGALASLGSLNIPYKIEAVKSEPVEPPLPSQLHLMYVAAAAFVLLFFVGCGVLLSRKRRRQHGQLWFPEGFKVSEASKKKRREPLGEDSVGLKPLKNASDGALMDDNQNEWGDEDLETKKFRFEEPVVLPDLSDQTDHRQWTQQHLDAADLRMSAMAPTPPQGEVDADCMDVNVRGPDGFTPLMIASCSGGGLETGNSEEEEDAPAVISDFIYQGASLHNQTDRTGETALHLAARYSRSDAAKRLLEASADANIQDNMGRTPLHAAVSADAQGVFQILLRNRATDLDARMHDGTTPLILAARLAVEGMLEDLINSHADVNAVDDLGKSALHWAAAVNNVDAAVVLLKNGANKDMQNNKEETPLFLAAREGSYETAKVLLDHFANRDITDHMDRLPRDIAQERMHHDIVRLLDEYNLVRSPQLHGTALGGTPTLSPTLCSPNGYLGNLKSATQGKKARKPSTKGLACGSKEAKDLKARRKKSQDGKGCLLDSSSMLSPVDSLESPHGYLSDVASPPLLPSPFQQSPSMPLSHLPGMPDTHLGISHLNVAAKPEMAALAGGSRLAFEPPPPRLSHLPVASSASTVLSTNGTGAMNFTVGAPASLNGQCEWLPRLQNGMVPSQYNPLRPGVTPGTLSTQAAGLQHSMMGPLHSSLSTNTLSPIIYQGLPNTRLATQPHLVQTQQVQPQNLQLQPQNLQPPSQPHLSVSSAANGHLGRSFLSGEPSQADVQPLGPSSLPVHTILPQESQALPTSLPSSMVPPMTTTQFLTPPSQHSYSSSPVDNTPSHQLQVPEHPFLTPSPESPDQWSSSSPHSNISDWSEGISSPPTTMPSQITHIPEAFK
Chain of Neurogenic locus notch homolog protein 1 (Homo sapiens) (P46531 whole entry, the tested form may be a part): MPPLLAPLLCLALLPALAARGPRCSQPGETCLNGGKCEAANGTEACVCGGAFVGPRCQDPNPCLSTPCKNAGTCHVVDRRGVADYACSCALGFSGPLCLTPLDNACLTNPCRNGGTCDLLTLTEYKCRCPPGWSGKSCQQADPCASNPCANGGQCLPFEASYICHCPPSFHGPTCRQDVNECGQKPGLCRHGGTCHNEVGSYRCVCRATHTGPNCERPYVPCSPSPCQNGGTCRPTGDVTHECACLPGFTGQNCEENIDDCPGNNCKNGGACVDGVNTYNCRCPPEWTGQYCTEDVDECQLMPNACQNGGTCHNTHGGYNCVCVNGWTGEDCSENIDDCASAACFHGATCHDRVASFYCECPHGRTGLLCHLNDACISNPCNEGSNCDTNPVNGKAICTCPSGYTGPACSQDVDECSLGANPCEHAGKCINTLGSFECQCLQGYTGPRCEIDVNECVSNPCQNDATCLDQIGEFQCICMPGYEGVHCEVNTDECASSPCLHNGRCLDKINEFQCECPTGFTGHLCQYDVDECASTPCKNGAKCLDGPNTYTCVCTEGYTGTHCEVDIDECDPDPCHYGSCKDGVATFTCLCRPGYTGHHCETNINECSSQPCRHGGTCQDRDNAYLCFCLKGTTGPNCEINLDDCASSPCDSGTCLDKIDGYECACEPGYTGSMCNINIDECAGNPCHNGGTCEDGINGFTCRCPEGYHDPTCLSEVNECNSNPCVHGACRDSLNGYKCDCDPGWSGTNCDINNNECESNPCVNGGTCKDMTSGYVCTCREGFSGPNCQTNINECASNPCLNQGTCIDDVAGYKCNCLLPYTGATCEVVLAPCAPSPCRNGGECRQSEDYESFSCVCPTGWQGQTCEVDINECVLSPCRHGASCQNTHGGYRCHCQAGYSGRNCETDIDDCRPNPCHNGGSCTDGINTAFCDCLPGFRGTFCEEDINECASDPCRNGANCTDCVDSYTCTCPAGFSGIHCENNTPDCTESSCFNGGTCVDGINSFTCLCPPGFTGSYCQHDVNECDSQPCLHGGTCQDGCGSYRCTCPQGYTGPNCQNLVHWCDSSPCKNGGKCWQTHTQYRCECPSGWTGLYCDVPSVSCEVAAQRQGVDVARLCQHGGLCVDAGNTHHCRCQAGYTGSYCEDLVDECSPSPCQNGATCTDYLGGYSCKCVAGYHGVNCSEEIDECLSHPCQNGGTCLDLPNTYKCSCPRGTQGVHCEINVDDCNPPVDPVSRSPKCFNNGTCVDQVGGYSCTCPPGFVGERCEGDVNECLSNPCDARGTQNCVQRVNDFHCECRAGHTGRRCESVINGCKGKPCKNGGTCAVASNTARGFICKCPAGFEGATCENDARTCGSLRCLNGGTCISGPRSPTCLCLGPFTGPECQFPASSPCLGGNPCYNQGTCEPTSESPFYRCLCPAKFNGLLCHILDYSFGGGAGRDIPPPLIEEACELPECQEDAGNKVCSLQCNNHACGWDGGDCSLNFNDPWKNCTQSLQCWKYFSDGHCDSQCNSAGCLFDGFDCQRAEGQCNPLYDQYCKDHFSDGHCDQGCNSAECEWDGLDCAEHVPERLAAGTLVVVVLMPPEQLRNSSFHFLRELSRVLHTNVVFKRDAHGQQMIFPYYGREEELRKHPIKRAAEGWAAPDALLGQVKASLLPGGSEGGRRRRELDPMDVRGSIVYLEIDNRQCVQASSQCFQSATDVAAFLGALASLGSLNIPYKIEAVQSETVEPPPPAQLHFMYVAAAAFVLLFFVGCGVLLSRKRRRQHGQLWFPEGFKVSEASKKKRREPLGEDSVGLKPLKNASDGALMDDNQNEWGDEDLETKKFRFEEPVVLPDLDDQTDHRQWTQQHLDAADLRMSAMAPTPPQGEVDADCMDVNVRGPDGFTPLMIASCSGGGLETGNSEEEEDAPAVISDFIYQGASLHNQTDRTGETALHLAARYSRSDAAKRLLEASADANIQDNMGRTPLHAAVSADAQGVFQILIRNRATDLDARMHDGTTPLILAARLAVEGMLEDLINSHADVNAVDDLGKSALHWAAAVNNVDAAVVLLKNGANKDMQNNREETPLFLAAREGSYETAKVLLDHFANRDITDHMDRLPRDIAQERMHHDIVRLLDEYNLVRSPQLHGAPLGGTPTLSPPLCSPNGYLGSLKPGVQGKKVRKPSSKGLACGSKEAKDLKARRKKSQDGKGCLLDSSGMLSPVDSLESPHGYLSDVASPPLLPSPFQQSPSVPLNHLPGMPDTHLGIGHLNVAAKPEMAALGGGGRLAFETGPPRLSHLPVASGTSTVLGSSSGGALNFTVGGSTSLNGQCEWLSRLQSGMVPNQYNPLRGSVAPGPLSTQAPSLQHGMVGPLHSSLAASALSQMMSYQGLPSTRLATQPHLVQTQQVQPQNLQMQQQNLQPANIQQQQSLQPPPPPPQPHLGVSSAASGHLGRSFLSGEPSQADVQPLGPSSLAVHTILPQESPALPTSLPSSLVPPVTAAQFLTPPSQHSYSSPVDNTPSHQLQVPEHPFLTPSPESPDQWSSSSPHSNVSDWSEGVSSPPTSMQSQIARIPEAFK

inhibition [2]: Active
inhibition [5]: Active
inhibition [6]: Active
Activity [8]: 0.004
Structure (SMILES): C[C@H](NC(=O)Cc1cc(F)cc(F)c1)C(=O)N[C@H](C(=O)OC(C)(C)C)c1ccccc1
Activity (MEB5 [1]): 20.5 um
Activity (MEB5 [3]): 19.7%
Activity (MEB5 [4]): Active
Activity (MEB5 [7]): 43%

Structure (SMILES): CC(=O)O[C@H]1C[C@@H](C)O[C@H]2O[C@@H]3C[C@@H]4CC[C@@H]5[C@H](CC[C@]6(C)[C@@H](C7=CC(=O)OC7)CC[C@]56O)[C@@]4(C=O)C[C@H]3O[C@]21O
inhibition [9]: Dose-dependent effect
Activity [10]: inactive

Structure (SMILES): COC(=O)[C@@]1(O)C[C@@H](C)O[C@H]1O[C@@H]1C[C@@H]2CC[C@@H]3[C@H](CC[C@]4(C)[C@@H](C5=CC(=O)OC5)[C@H](O)C[C@]34O)[C@@]2(C=O)C[C@H]1O
inhibition [9]: Dose-dependent effect

Structure (SMILES): C[C@@H]1CC(=O)[C@]2(O)O[C@@H]3C[C@@]4(C=O)[C@@H](CC[C@@H]5[C@@H]4CC[C@]4(C)[C@@H](C6=CC(=O)OC6)CC[C@]54O)C[C@H]3O[C@@H]2O1
inhibition [9]: Dose-dependent effect

Structure (SMILES): C[C@@H]1C[C@@]2(N=CCS2)[C@]2(O)O[C@@H]3C[C@@]4(C=O)[C@@H](CC[C@@H]5[C@@H]4CC[C@]4(C)[C@@H](C6=CC(=O)OC6)[C@H](O)C[C@]54O)C[C@H]3O[C@@H]2O1
inhibition [9]: Dose-dependent effect

Structure (SMILES): C[C@@H]1C[C@@]2(NC(=O)CS2)[C@]2(O)O[C@@H]3C[C@@]4(C=O)[C@@H](CC[C@@H]5[C@@H]4CC[C@]4(C)[C@@H](C6=CC(=O)OC6)CC[C@]54O)C[C@H]3O[C@@H]2O1
inhibition [9]: Dose-dependent effect

Structure (SMILES): C[C@@H]1C[C@@]2(NCCS2)[C@]2(O)O[C@@H]3C[C@@]4(C=O)[C@@H](CC[C@@H]5[C@@H]4CC[C@]4(C)[C@@H](C6=CC(=O)OC6)CC[C@]54O)C[C@H]3O[C@@H]2O1
inhibition [9]: Dose-dependent effect

Structure (SMILES): C[C@@H]1C[C@H](O)[C@]2(O)O[C@@H]3C[C@@]4(C=O)[C@@H](CC[C@@H]5[C@@H]4CC[C@]4(C)[C@@H](C6=CC(=O)OC6)CC[C@]54O)C[C@H]3O[C@@H]2O1
inhibition [9]: Dose-dependent effect
Activity [10]: inactive

Structure (SMILES): C[C@@H]1C[C@@]2(N=CCS2)[C@]2(O)O[C@@H]3C[C@@]4(C=O)[C@@H](CC[C@@H]5[C@@H]4CC[C@]4(C)[C@@H](C6=CC(=O)OC6)CC[C@]54O)C[C@H]3O[C@@H]2O1 [USCHARIN]
inhibition [9]: Dose-dependent effect
Activity (MEB5 [11]): inactive
Activity (MEB5 [12]): 20.8%
inhibition [13]: inactive
Activity [10]: inactive
inhibition (MEB5 [14]): inactive
inhibition [2]: Active
Activity (MEB5 [15]): inactive
inhibition [16]: Active
Activity (MEB5 [17]): Active
inhibition [18]: Active
Activity (MEB5 [19]): inactive
inhibition [5]: Active
Activity (MEB5 [20]): 19.5 um
Activity (MEB5 [21]): 36%
inhibition [22]: Active
Activity (MEB5 [23]): inactive
Activity (LS174T): inactive
